# Values joined by “and” are separate entries in the source; they are usually repeats but may differ in a detail not shown here. Equal values may be shown once.
# Test system: HEK-293T
# Assay: Multiplex assay against HEK293T;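 as to Population Tubulin-Different-Phenotype (%): share of the cells with healthy nuclei that show this phenotype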
# Format: toxicity, cell-based
# Conditions: human
# In short: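 Per cents of healthy-nucleus cells form the tubulin, mitochondrial-mass and membrane-permeability phenotype values. Live cells were stained at seeding with Hoechst33342, BioTracker Green Microtubule Cytoskeleton Dye, MitoTracker Red and Annexin V Alexa Fluor 680. After compound addition they were imaged on a CQ1 microscope at 37°C and 5% CO2, and CellPathfinder machine-learning gating split them into Hoechst high-intensity objects or normal cells, normal cells into healthy, pyknosed or fragmented nuclei, and pyknosed cells into mitotic or apoptotic.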
# [1] = 12 h, 1 µM, compound concentration 1 uM, replicate 1
# [2] = 12 h, 1 µM, compound concentration 1 uM, replicate 2
# [3] = 12 h, 10 µM, compound concentration 10 uM, replicate 1
# [4] = 12 h, 10 µM, compound concentration 10 uM, replicate 2
# [5] = 24 h, 1 µM, compound concentration 1 uM, replicate 1
# [6] = 24 h, 1 µM, compound concentration 1 uM, replicate 2
# [7] = 24 h, 10 µM, compound concentration 10 uM, replicate 1
# [8] = 24 h, 10 µM, compound concentration 10 uM, replicate 2
# [9] = 48 h, 1 µM, compound concentration 1 uM, replicate 1
# [10] = 48 h, 1 µM, compound concentration 1 uM, replicate 2
# [11] = 48 h, 10 µM, compound concentration 10 uM, replicate 1
# [12] = 48 h, 10 µM, compound concentration 10 uM, replicate 2
smiles,measurement,setting,value
Cc1[nH]c(/C=C2\C(=O)Nc3ccc(S(=O)(=O)N(C)c4cccc(Cl)c4)cc32)c(C)c1C(=O)N1CCN(C)CC1,Population Apoptotic (%),[1],60%
same,Population Fragmented Nuclei (%),[1],7%
same,Population Healthy Nuclei (%),[1],47%
same,Population Hoechst High Intensity Objects (%),[1],16%
same,Population Membrane Permeable-Phenotype (%),[1],7%
same,Population Mitochondria Different-Phenotype (%),[1],93%
same,Population Mitotic Cells (%),[1],39%
same,Population Normal (%),[1],83%
same,Population Pyknosed Nuclei (%),[1],44%
same,Population Tubulin-Different-Phenotype (%),[1],91%
same,Total Cell Count,[1],198
same,Population Apoptotic (%),[2],23%
same,Population Fragmented Nuclei (%),[2],6%
same,Population Healthy Nuclei (%),[2],46%
same,Population Hoechst High Intensity Objects (%),[2],4%
same,Population Membrane Permeable-Phenotype (%),[2],18%
same,Population Mitochondria Different-Phenotype (%),[2],52%
same,Population Mitotic Cells (%),[2],76%
same,Population Normal (%),[2],95%
same,Population Pyknosed Nuclei (%),[2],47%
same,Population Tubulin-Different-Phenotype (%),[2],71%
same,Total Cell Count,[2],243
same,Population Apoptotic (%),[3],67%
same,Population Fragmented Nuclei (%),[3],12%
same,Population Healthy Nuclei (%),[3],29%
same,Population Hoechst High Intensity Objects (%),[3],15%
same,Population Membrane Permeable-Phenotype (%),[3],5%
same,Population Mitochondria Different-Phenotype (%),[3],90%
same,Population Mitotic Cells (%),[3],32%
same,Population Normal (%),[3],84%
same,Population Pyknosed Nuclei (%),[3],57%
same,Population Tubulin-Different-Phenotype (%),[3],98%
same,Total Cell Count,[3],214
same,Population Apoptotic (%),[4],50%
same,Population Fragmented Nuclei (%),[4],4%
same,Population Healthy Nuclei (%),[4],40%
same,Population Hoechst High Intensity Objects (%),[4],5%
same,Population Membrane Permeable-Phenotype (%),[4],19%
same,Population Mitochondria Different-Phenotype (%),[4],57%
same,Population Mitotic Cells (%),[4],50%
same,Population Normal (%),[4],94%
same,Population Pyknosed Nuclei (%),[4],55%
same,Population Tubulin-Different-Phenotype (%),[4],93%
same,Total Cell Count,[4],157
same,Population Apoptotic (%),[5],55%
same,Population Fragmented Nuclei (%),[5],11%
same,Population Healthy Nuclei (%),[5],48%
same,Population Hoechst High Intensity Objects (%),[5],18%
same,Population Membrane Permeable-Phenotype (%),[5],3%
same,Population Mitochondria Different-Phenotype (%),[5],85%
same,Population Mitotic Cells (%),[5],44%
same,Population Normal (%),[5],81%
same,Population Pyknosed Nuclei (%),[5],40%
same,Population Tubulin-Different-Phenotype (%),[5],86%
same,Total Cell Count,[5],212
same,Population Apoptotic (%),[6],24%
same,Population Fragmented Nuclei (%),[6],4%
same,Population Healthy Nuclei (%),[6],56%
same,Population Hoechst High Intensity Objects (%),[6],3%
same,Population Membrane Permeable-Phenotype (%),[6],7%
same,Population Mitochondria Different-Phenotype (%),[6],57%
same,Population Mitotic Cells (%),[6],75%
same,Population Normal (%),[6],96%
same,Population Pyknosed Nuclei (%),[6],38%
same,Population Tubulin-Different-Phenotype (%),[6],71%
same,Total Cell Count,[6],295
same,Population Apoptotic (%),[7],88%
same,Population Fragmented Nuclei (%),[7],15%
same,Population Healthy Nuclei (%),[7],27%
same,Population Hoechst High Intensity Objects (%),[7],12%
same,Population Membrane Permeable-Phenotype (%),[7],5%
same,Population Mitochondria Different-Phenotype (%),[7],100%
same,Population Mitotic Cells (%),[7],11%
same,Population Normal (%),[7],87%
same,Population Pyknosed Nuclei (%),[7],56%
same,Population Tubulin-Different-Phenotype (%),[7],98%
same,Total Cell Count,[7],230
same,Population Apoptotic (%),[8],83%
same,Population Fragmented Nuclei (%),[8],7%
same,Population Healthy Nuclei (%),[8],35%
same,Population Hoechst High Intensity Objects (%),[8],4%
same,Population Membrane Permeable-Phenotype (%),[8],10%
same,Population Mitochondria Different-Phenotype (%),[8],81%
same,Population Mitotic Cells (%),[8],16%
same,Population Normal (%),[8],95%
same,Population Pyknosed Nuclei (%),[8],57%
same,Population Tubulin-Different-Phenotype (%),[8],96%
same,Total Cell Count,[8],162
same,Population Apoptotic (%),[9],55%
same,Population Fragmented Nuclei (%),[9],14%
same,Population Healthy Nuclei (%),[9],56%
same,Population Hoechst High Intensity Objects (%),[9],19%
same,Population Membrane Permeable-Phenotype (%),[9],2%
same,Population Mitochondria Different-Phenotype (%),[9],66%
same,Population Mitotic Cells (%),[9],44%
same,Population Normal (%),[9],80%
same,Population Pyknosed Nuclei (%),[9],29%
same,Population Tubulin-Different-Phenotype (%),[9],74%
same,Total Cell Count,[9],246
same,Population Apoptotic (%),[10],31%
same,Population Fragmented Nuclei (%),[10],4%
same,Population Healthy Nuclei (%),[10],75%
same,Population Hoechst High Intensity Objects (%),[10],1%
same,Population Membrane Permeable-Phenotype (%),[10],8%
same,Population Mitochondria Different-Phenotype (%),[10],20%
same,Population Mitotic Cells (%),[10],68%
same,Population Normal (%),[10],98%
same,Population Pyknosed Nuclei (%),[10],19%
same,Population Tubulin-Different-Phenotype (%),[10],54%
same,Total Cell Count,[10],469
same,Population Apoptotic (%),[11],92%
same,Population Fragmented Nuclei (%),[11],17%
same,Population Healthy Nuclei (%),[11],30%
same,Population Hoechst High Intensity Objects (%),[11],15%
same,Population Membrane Permeable-Phenotype (%),[11],5%
same,Population Mitochondria Different-Phenotype (%),[11],100%
same,Population Mitotic Cells (%),[11],7%
same,Population Normal (%),[11],84%
same,Population Pyknosed Nuclei (%),[11],52%
same,Population Tubulin-Different-Phenotype (%),[11],96%
same,Total Cell Count,[11],223
same,Population Fragmented Nuclei (%),[12],4%
same,Population Healthy Nuclei (%),[12],54%
same,Population Hoechst High Intensity Objects (%),[12],3%
same,Population Membrane Permeable-Phenotype (%),[12],9%
same,Population Mitochondria Different-Phenotype (%),[12],68%
same,Population Normal (%),[12],96%
same,Population Pyknosed Nuclei (%),[12],41%
same,Total Cell Count,[12],178
CC(C)C(=O)Nc1n[nH]c2cc(-c3cccc(NS(=O)(=O)C4CC4)c3)ccc12,Population Apoptotic (%),[1],21%
same,Population Fragmented Nuclei (%),[1],16% and 10%
same,Population Healthy Nuclei (%),[1],61% and 63%
same,Population Hoechst High Intensity Objects (%),[1],10% and 14%
same,Population Membrane Permeable-Phenotype (%),[1],4%
same,Population Mitochondria Different-Phenotype (%),[1],4% and 6%
same,Population Mitotic Cells (%),[1],78%
same,Population Normal (%),[1],89% and 85%
same,Population Pyknosed Nuclei (%),[1],22% and 25%
same,Population Tubulin-Different-Phenotype (%),[1],1% and 4%
same,Total Cell Count,[1],541 and 686
same,Population Apoptotic (%),[2],12% and 8%
same,Population Fragmented Nuclei (%),[2],4% and 6%
same,Population Healthy Nuclei (%),[2],85% and 89%
same,Population Hoechst High Intensity Objects (%),[2],3% and 1%
same,Population Membrane Permeable-Phenotype (%),[2],1%
same,Population Mitochondria Different-Phenotype (%),[2],13% and 7%
same,Population Mitotic Cells (%),[2],87% and 91%
same,Population Normal (%),[2],96% and 98%
same,Population Pyknosed Nuclei (%),[2],9% and 4%
same,Population Tubulin-Different-Phenotype (%),[2],7%
same,Total Cell Count,[2],1247 and 1614
same,Population Apoptotic (%),[5],14% and 20%
same,Population Fragmented Nuclei (%),[5],11%
same,Population Healthy Nuclei (%),[5],80% and 75%
same,Population Hoechst High Intensity Objects (%),[5],6% and 10%
same,Population Membrane Permeable-Phenotype (%),[5],8% and 6%
same,Population Mitochondria Different-Phenotype (%),[5],3% and 5%
same,Population Mitotic Cells (%),[5],85% and 79%
same,Population Normal (%),[5],93% and 89%
same,Population Pyknosed Nuclei (%),[5],8% and 13%
same,Population Tubulin-Different-Phenotype (%),[5],4% and 8%
same,Total Cell Count,[5],620 and 701
same,Population Apoptotic (%),[6],4% and 12%
same,Population Fragmented Nuclei (%),[6],22% and 8%
same,Population Healthy Nuclei (%),[6],76% and 86%
same,Population Hoechst High Intensity Objects (%),[6],3% and 4%
same,Population Membrane Permeable-Phenotype (%),[6],5% and 2%
same,Population Mitochondria Different-Phenotype (%),[6],1% and 6%
same,Population Mitotic Cells (%),[6],95% and 87%
same,Population Normal (%),[6],96% and 95%
same,Population Tubulin-Different-Phenotype (%),[6],15%
same,Total Cell Count,[6],2835 and 1472
